Measured values: ChEMBL document CHEMBL1140106, “Blocking estrogen signaling after the hormone: pyrimidine-core inhibitors of estrogen receptor-coactivator binding” (J Med Chem, 2008)

Experiments:
Estrogen receptor [1] = molecular target: T1, Estrogen receptor (Homo sapiens, UniProt P03372); experiment: Binding affinity to ERalpha assessed as inhibition of fluorescein-labeled nuclear receptor domain of steroid receptor coactivator 3 by TR-FRET assay
T1 sequence (P03372 whole entry): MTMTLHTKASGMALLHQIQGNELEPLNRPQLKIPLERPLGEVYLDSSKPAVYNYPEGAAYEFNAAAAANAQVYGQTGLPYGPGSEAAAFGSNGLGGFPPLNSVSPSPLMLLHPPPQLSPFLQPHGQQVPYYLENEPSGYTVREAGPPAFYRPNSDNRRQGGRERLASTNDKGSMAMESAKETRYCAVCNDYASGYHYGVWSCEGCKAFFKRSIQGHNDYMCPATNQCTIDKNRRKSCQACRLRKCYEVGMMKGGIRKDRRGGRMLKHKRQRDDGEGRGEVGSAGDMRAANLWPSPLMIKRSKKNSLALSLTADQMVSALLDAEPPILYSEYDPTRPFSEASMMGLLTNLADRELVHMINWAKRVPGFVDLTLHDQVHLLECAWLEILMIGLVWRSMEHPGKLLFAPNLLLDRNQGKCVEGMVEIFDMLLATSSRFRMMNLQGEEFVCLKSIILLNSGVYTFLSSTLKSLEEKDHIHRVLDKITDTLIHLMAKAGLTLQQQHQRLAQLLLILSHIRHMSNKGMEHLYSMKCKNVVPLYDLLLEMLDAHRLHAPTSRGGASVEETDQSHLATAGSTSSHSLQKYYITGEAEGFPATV
How it was run: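 Fluorescein-SRC-3-NRD (50 nM) was then added for 1 h at room temperature in the dark. Buffer: 20 mM Tris pH 7.5, 0.01% NP40, 50 mM NaCl. SRC-1 Box II peptide served as positive control.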

Estrogen receptor [2] = molecular target: T1, Estrogen receptor; experiment: Antagonist activity at ERalpha in human HEC1 cells assessed as inhibition of estrogen-induced transcriptional activity after 24 hrs by reporter gene assay; format: functional, cell-based, HEC-1
How it was run: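 HEC-1 cells, which lack endogenous ER, were lipofectin-transfected with full-length ERα vector, 2ERE-luciferase reporter and pCMV β-gal as internal control. After 6 h the medium was changed to 5% charcoal-dextran-treated calf serum with ligands.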

Estrogen receptor beta = Estrogen receptor beta (Homo sapiens, UniProt Q92731); experiment: Binding affinity to ERbeta assessed as inhibition of fluorescein-labeled nuclear receptor domain of steroid receptor coactivator 3 by TR-FRET assay
Estrogen receptor beta, sequence (Q92731 whole entry, the tested form may be a part): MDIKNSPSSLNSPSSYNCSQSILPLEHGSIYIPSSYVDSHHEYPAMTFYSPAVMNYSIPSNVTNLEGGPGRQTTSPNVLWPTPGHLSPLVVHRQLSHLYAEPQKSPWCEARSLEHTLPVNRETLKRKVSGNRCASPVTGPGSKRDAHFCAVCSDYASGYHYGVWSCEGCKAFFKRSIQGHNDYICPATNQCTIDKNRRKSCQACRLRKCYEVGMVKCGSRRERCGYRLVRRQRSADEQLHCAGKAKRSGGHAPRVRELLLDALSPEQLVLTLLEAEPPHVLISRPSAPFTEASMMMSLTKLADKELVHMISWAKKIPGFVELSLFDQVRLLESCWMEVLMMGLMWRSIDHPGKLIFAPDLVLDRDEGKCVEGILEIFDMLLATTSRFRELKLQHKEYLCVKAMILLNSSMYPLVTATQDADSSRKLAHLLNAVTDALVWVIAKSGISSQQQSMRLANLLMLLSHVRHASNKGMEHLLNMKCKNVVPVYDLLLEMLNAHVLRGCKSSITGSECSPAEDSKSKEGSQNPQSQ

Structure (SMILES)	Ki (Estrogen receptor [1])	IC50 (Estrogen receptor [2])	Ki (Estrogen receptor beta)
C(=C\c1cc(NCc2ccccc2)nc(NCc2ccccc2)n1)/c1ccccc1	> 1000 µM	> 1000 µM	> 1000 µM
CC(C)CCc1cc(NCc2ccccc2)nc(NCC(C)C)n1	5.8 µM	5.8 µM	> 1000 µM
CC(C)CCc1cc(NCc2ccccc2)nc(NCc2cccc3ccccc23)n1	> 1000 µM	> 1000 µM	> 1000 µM
C(=C\c1cc(OCc2ccccc2)nc(OCc2ccccc2)n1)/c1ccccc1	> 1000 µM	> 1000 µM	> 1000 µM
CC(C)CCc1cc(NCc2cccc3ccccc23)nc(NCC(C)C)n1	–	–	> 1000 µM
CC(C)CCc1nc(NCc2ccccc2)cc(NCC(C)C)n1	> 1000 µM	–	> 1000 µM
CC(C)CNc1nc(CCc2cccc3ccccc23)cc(N(CC(C)C)C(=O)OC(C)(C)C)n1	> 1000 µM	> 1000 µM	> 1000 µM
c1ccc(CCc2cc(NCc3ccccc3)nc(NCc3cccc4ccccc34)n2)cc1	> 1000 µM	–	> 1000 µM
CC(C)CNc1nc(CCc2ccccc2)cc(N(C)CC(C)C)n1	–	–	> 1000 µM
CC(C)CCc1cc(N(Cc2ccccc2)C(=O)OC(C)(C)C)nc(NCc2cccc3ccccc23)n1	> 1000 µM	–	> 1000 µM
CC(C)(C)OC(=O)N(Cc1ccccc1)c1cc(CCc2cccc3ccccc23)nc(NCc2cccc3ccccc23)n1	> 1000 µM	–	> 1000 µM
c1ccc(CCc2cc(CCc3ccccc3)nc(NCc3cccc4ccccc34)n2)cc1	> 1000 µM	> 1000 µM	> 1000 µM
O=S(=O)(Cc1ccccc1)c1cc(CCc2ccccc2)nc(S(=O)(=O)Cc2ccccc2)n1	> 1000 µM	–	> 1000 µM
CC(C)CN(C(=O)OC(C)(C)C)c1cc(CCc2cccc3ccccc23)nc(NCc2ccccc2)n1	> 1000 µM	–	> 1000 µM
CC(C)(C)OC(=O)N(Cc1cccc2ccccc12)c1cc(CCc2ccccc2)nc(NCc2cccc3ccccc23)n1	> 1000 µM	> 1000 µM	> 1000 µM
c1ccc(CNc2cc(CCc3cccc4ccccc34)nc(NCc3cccc4ccccc34)n2)cc1	> 1000 µM	–	> 1000 µM
CC(C)CNc1cc(CCc2cccc3ccccc23)nc(NCc2ccccc2)n1	> 1000 µM	–	> 1000 µM
CC(C)CCc1cc(OCc2ccccc2)nc(OCc2ccccc2)n1	> 1000 µM	> 1000 µM	> 1000 µM
CC(C)CNc1nc(CCc2cccc3ccccc23)cc(N(Cc2ccccc2)C(=O)OC(C)(C)C)n1	> 1000 µM	–	> 1000 µM
CC(C)CCc1cc(SCc2ccccc2)nc(SCc2ccccc2)n1	> 1000 µM	–	> 1000 µM
c1ccc(CNc2cc(CCc3cccc4ccccc34)nc(NCc3ccccc3)n2)cc1	> 1000 µM	–	> 1000 µM
C(=C\c1cc(NCc2ccccc2)nc(NCc2cccc3ccccc23)n1)/c1ccccc1	> 1000 µM	–	> 1000 µM
C(=C\c1cc(NCc2cccc3ccccc23)nc(NCc2cccc3ccccc23)n1)/c1ccccc1	> 1000 µM	–	> 1000 µM
CC(C)CN(C)c1cc(CCc2ccccc2)nc(N(C)CC(C)C)n1	> 1000 µM	–	> 1000 µM
CC(C)CCc1cc(N(C)CC(C)C)nc(NCC(C)C)n1	> 1000 µM	–	> 1000 µM

Structure (SMILES)	Ki (Estrogen receptor [1])	IC50 (Estrogen receptor [2])	Ki (Estrogen receptor beta)
CC(C)CSc1cc(CCc2ccccc2)nc(SCC(C)C)n1	> 1000 µM	–	> 1000 µM
CC(C)CNc1nc(CCc2ccccc2)cc(NCc2cccc3ccccc23)n1	> 1000 µM	–	> 1000 µM
CC(C)CNc1cc(SCC(C)C)nc(NCC(C)C)n1	> 1000 µM	–	> 1000 µM
CCc1cc(NCC(C)C)nc(NCC(C)C)n1	–	–	> 1000 µM
CC(C)(C)OC(=O)N(Cc1cccc2ccccc12)c1cc(CCc2cccc3ccccc23)nc(NCc2ccccc2)n1	> 1000 µM	–	> 1000 µM
CC(C)CNc1nc(CCc2cccc3ccccc23)cc(NCc2ccccc2)n1	> 1000 µM	–	> 1000 µM
CC(C)CSc1cc(SCC(C)C)nc(SCC(C)C)n1	–	> 1000 µM	> 1000 µM
CC(C)CNc1cc(CCc2cccc3ccccc23)nc(NCc2cccc3ccccc23)n1	> 1000 µM	–	> 1000 µM
CC(C)CN(C(=O)OC(C)(C)C)c1cc(CCc2cccc3ccccc23)nc(NCc2cccc3ccccc23)n1	> 1000 µM	–	> 1000 µM
CC(C)CCc1cc(N(Cc2ccccc2)C(=O)OC(C)(C)C)nc(NCC(C)C)n1	> 1000 µM	–	> 1000 µM
c1ccc(CNc2cc(NCc3ccccc3)nc(NCc3ccccc3)n2)cc1	> 1000 µM	–	> 1000 µM
CC(C)(C)OC(=O)N(Cc1cccc2ccccc12)c1cc(/C=C/c2ccccc2)nc(NCc2cccc3ccccc23)n1	> 1000 µM	–	> 1000 µM
CC(C)CN(C)c1cc(CCc2cccc3ccccc23)nc(N(C)CC(C)C)n1	> 1000 µM	–	> 1000 µM
CC(C)CNc1nc(/C=C/c2ccccc2)cc(N(Cc2ccccc2)C(=O)OC(C)(C)C)n1	> 1000 µM	–	132 µM
CC(C)CNc1nc(CCc2cccc3ccccc23)cc(N(C)CC(C)C)n1	–	–	> 1000 µM
c1ccc(CCc2cc(SCc3ccccc3)nc(SCc3ccccc3)n2)cc1	> 1000 µM	–	> 1000 µM
CC(C)CCc1cc(CCC(C)C)nc(NCc2cccc3ccccc23)n1	> 1000 µM	–	> 1000 µM
CC(C)CCc1cc(N(Cc2cccc3ccccc23)C(=O)OC(C)(C)C)nc(NCC(C)C)n1	> 1000 µM	–	> 1000 µM
CC(C)CS(=O)(=O)c1cc(CCc2ccccc2)nc(S(=O)(=O)CC(C)C)n1	> 1000 µM	–	> 1000 µM
C(=C\c1cc(/C=C/c2ccccc2)nc(NCc2cccc3ccccc23)n1)/c1ccccc1	> 1000 µM	–	> 1000 µM
CC(C)CNc1cc(S(=O)(=O)CC(C)C)nc(NCC(C)C)n1	> 1000 µM	–	> 1000 µM
CC(C)CCc1cc(CCC(C)C)nc(NCC(C)C)n1	> 1000 µM	–	> 1000 µM
CC(C)CCc1cc(NCC(C)C)nc(S(=O)(=O)CC(C)C)n1	> 1000 µM	–	> 1000 µM
c1ccc(CNc2nc(CCc3cccc4ccccc34)cc(NCc3cccc4ccccc34)n2)cc1	> 1000 µM	–	> 1000 µM
CC(C)CNc1cc(CCc2ccccc2)nc(NCc2ccccc2)n1	–	–	> 1000 µM

Structure (SMILES)	Ki (Estrogen receptor [1])	IC50 (Estrogen receptor [2])	Ki (Estrogen receptor beta)
CC(C)CNc1cc(CCc2ccccc2)nc(N(C)CC(C)C)n1	> 1000 µM	–	> 1000 µM
CC(C)CNc1cc(NCC(C)C)nc(CCc2cccc3ccccc23)n1	> 1000 µM	–	> 1000 µM
CC(C)CN(C)c1cc(/C=C/c2ccccc2)nc(N(C)CC(C)C)n1	> 1000 µM	–	> 1000 µM
CC(C)CCc1cc(SCC(C)C)nc(SCC(C)C)n1	> 1000 µM	–	> 1000 µM
CC(C)CN(C(=O)OC(C)(C)C)c1cc(CCc2ccccc2)nc(NCc2ccccc2)n1	> 1000 µM	–	> 1000 µM
CC(C)CNc1cc(/C=C/c2ccccc2)nc(N(C)CC(C)C)n1	> 1000 µM	–	> 1000 µM
CC(C)CNc1nc(CCc2cccc3ccccc23)cc(N(Cc2cccc3ccccc23)C(=O)OC(C)(C)C)n1	> 1000 µM	–	> 1000 µM
CC(C)CNc1nc(CCc2cccc3ccccc23)cc(NCc2cccc3ccccc23)n1	> 1000 µM	–	> 1000 µM
CC(C)CNc1cc(CCc2cccc3ccccc23)nc(N(C)CC(C)C)n1	> 1000 µM	–	> 1000 µM
CC(C)CCc1cc(N(C)CC(C)C)nc(N(C)CC(C)C)n1	> 1000 µM	–	> 1000 µM
c1ccc(CCc2cc(CCc3ccccc3)nc(NCc3ccccc3)n2)cc1	> 1000 µM	–	> 1000 µM
CC(C)CCc1cc(N(Cc2cccc3ccccc23)C(=O)OC(C)(C)C)nc(NCc2ccccc2)n1	> 1000 µM	–	> 1000 µM
CC(C)CCc1cc(N(CC(C)C)C(=O)OC(C)(C)C)nc(NCc2cccc3ccccc23)n1	> 1000 µM	–	> 1000 µM
CC(C)CNc1nc(CCc2ccccc2)cc(N(Cc2ccccc2)C(=O)OC(C)(C)C)n1	> 1000 µM	–	> 1000 µM
CC(C)CCc1nc(NCC(C)C)cc(NCC(C)C)n1	> 1000 µM	–	> 1000 µM
CC(C)CNc1cc(OCC(C)C)nc(NCC(C)C)n1	> 1000 µM	–	> 1000 µM
CC(C)CCc1cc(OCC(C)C)nc(OCC(C)C)n1	> 1000 µM	–	> 1000 µM
CC(C)CCc1cc(S(=O)(=O)CC(C)C)nc(S(=O)(=O)CC(C)C)n1	> 1000 µM	–	> 1000 µM
CC(C)CCc1cc(NCC(C)C)nc(NCc2cccc3ccccc23)n1	–	–	> 1000 µM
CC(C)CCc1cc(NCC(C)C)nc(SCC(C)C)n1	> 1000 µM	–	> 1000 µM
CC(C)CCc1cc(S(=O)(=O)Cc2ccccc2)nc(S(=O)(=O)Cc2ccccc2)n1	> 1000 µM	–	> 1000 µM
CC(C)CCc1cc(N(CC(C)C)C(=O)OC(C)(C)C)nc(NCc2ccccc2)n1	> 1000 µM	–	> 1000 µM
CC(C)CNc1cc(NCC(C)C)ncn1	> 1000 µM	–	–
